Assay results reported in ChEMBL document CHEMBL1146182, “Synthesis and cytotoxic evaluation of combretafurans, potential scaffolds for dual-action antitumoral agents” (J Med Chem, 2006).
Active and inactive are the calls of the source. No cut-off for these calls is given here.

Assays:
Tubulin (Homo sapiens) [1] = target: T1, Tubulin (Homo sapiens) (UniProt P68371+Q9H4B7+P0DPH7+P68366+Q13509+Q71U36+P04350+Q3ZCM7+P07437+P68363+Q9BQE3+Q6PEY2+Q13885+Q9BVA1+Q9BUF5); test: Inhibition of tubulin polymerization; format: protein-complex assay
Outline: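 Whole-cell (in vivo) tubulin polymerization assay in neuroblastoma cells. Cells are incubated overnight with a high inhibitor concentration. Proteins are then extracted in the presence of paclitaxel so that the tubulin polymerization state is frozen at extraction.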

SH-SY5Y [2] = test: Cytotoxicity against SHSY5Y cell line by MTT assay; format: functional, cell-based; details: Homo sapiens
SH-SY5Y [3] = test: Cytotoxicity against SHSY5Y cell line upto 1 uM by MTT assay; format: functional, cell-based; details: Homo sapiens
SH-SY5Y [4] = test: Cell cycle arrest in SHSY5Y cells by accumulation at G1 phase after 4 hrs; format: functional, Homo sapiens
SH-SY5Y [5] = test: Cell cycle arrest in SHSY5Y cells by accumulation at S phase after 8 hrs; format: functional, Homo sapiens
SH-SY5Y [6] = test: Cell cycle arrest in SHSY5Y cells by accumulation at S phase after 12 hrs; format: functional, Homo sapiens
SH-SY5Y [7] = test: Cell cycle arrest in SHSY5Y cells by accumulation at G2 phase after 8 hrs; format: functional, Homo sapiens
SH-SY5Y [8] = test: Cell cycle arrest in SHSY5Y cells by accumulation at S phase after 4 hrs; format: functional, Homo sapiens
SH-SY5Y [9] = test: Cell cycle arrest in SHSY5Y cells by accumulation at G2 phase after 12 hrs; format: functional, Homo sapiens
SH-SY5Y [10] = test: Cell cycle arrest in SHSY5Y cells by accumulation at S phase after 24 hrs; format: functional, Homo sapiens
SH-SY5Y [11] = test: Cell cycle arrest in SHSY5Y cells by accumulation at G2 phase after 4 hrs; format: functional, Homo sapiens
Tubulin (Homo sapiens) [12] = target: T1, Tubulin (Homo sapiens); test: Induction of tubulin depolymerization at 35.8 nM after 24 hrs; format: protein-complex assay
SH-SY5Y [13] = test: Cell cycle arrest in SHSY5Y cells by accumulation at G1 phase after 12 hrs; format: functional, Homo sapiens
SH-SY5Y [14] = test: Cell cycle arrest in SHSY5Y cells by accumulation at G1 phase after 24 hrs; format: functional, Homo sapiens
SH-SY5Y [15] = test: Cell cycle arrest in SHSY5Y cells by accumulation at G2 phase after 24 hrs; format: functional, Homo sapiens
SH-SY5Y [16] = test: Cell cycle arrest in SHSY5Y cells by accumulation at G1 phase after 8 hrs; format: functional, Homo sapiens
Tubulin (Homo sapiens) [17] = target: T1, Tubulin (Homo sapiens); test: Induction of tubulin depolymerization at 231 nM after 24 hrs; format: protein-complex assay
Tubulin (Homo sapiens) [18] = target: T1, Tubulin (Homo sapiens); test: Induction of tubulin depolymerization at 2.9 nM after 24 hrs; format: protein-complex assay

Compound	Activity (Tubulin (Homo sapiens) [1])	IC50 (SH-SY5Y [2]) [nM]	Activity (SH-SY5Y [3])	Activity (SH-SY5Y [4]) [%]	Activity (SH-SY5Y [5]) [%]	Activity (SH-SY5Y [6]) [%]	Activity (SH-SY5Y [7]) [%]	Activity (SH-SY5Y [8]) [%]	Activity (SH-SY5Y [9]) [%]	Activity (SH-SY5Y [10]) [%]	Activity (SH-SY5Y [11]) [%]	Activity (Tubulin (Homo sapiens) [12])	Activity (SH-SY5Y [13]) [%]	Activity (SH-SY5Y [14]) [%]	Activity (SH-SY5Y [15]) [%]	Activity (SH-SY5Y [16]) [%]	Activity (Tubulin (Homo sapiens) [17])	Activity (Tubulin (Homo sapiens) [18])
COc1ccc(-c2c(-c3cc(OC)c(OC)c(OC)c3)coc2/C=N/NC(=O)CCCC(=O)O)cc1	Active	1670	–	–	–	–	–	–	–	–	–	–	–	–	–	–	–	–
COc1ccc(-c2cocc2-c2cc(OC)c(OC)c(OC)c2)cc1N	Active	5.1	–	–	–	–	–	–	–	–	–	–	–	–	–	–	–	–
COc1ccc(-c2cocc2-c2cc(OC)c(OC)c(OC)c2)cc1[N+](=O)[O-]	Active	245	–	–	–	–	–	–	–	–	–	–	–	–	–	–	–	–
COc1cc(-c2cocc2-c2ccc3c(c2)OCO3)cc(OC)c1OC	Active	–	inactive	–	–	–	–	–	–	–	–	–	–	–	–	–	–	–
COc1ccc(-c2coc(C=O)c2-c2cc(OC)c(OC)c(OC)c2)cc1	Active	35.8	–	53	46	39	25	54	55	78	41	inactive	50	58	81	74	–	–
COc1ccc(/C=C\c2cc(OC)c(OC)c(OC)c2)cc1O [COMBRETASTATIN A4]	Active	1.6	–	69	79	83	55	49	52	83	82	–	64	25	92	66	–	–
COc1ccc(-c2cocc2-c2cc(OC)c(OC)c(OC)c2)cc1	–	39	–	–	–	–	–	–	–	–	–	–	–	–	–	–	–	–
COc1ccc(-c2c(-c3cc(OC)c(OC)c(OC)c3)coc2C=O)cc1	Active	231	–	32	84	79	23	54	82	29	62	–	42	77	25	93	Active	–
COc1ccc(-c2cocc2-c2cc(OC)c(OC)c(OC)c2)cc1O	Active	2.9	–	33	58	43	55	53	38	85	33	–	47	70	45	87	–	Active
